Experimental data reported in ChEMBL document CHEMBL3997826, “Discovery and characterization of novel indole and 7-azaindole derivatives as inhibitors of β-amyloid-42 aggregation for the treatment of Alzheimer's disease” (Bioorg Med Chem Lett, 2017).

Tests used:
[1] = target: T1, Amyloid-beta precursor protein (Homo sapiens, UniProt P05067); experiment: Inhibition of HFIP-pretreated amyloid beta (1 to 42 residues) (unknown origin) aggregation at 1:10 protein to compound ratio after 24 hrs by ThT fluorescence assay relative to control; conditions: concentration not given here
T1 sequence (P05067 whole entry, the tested form may be a part): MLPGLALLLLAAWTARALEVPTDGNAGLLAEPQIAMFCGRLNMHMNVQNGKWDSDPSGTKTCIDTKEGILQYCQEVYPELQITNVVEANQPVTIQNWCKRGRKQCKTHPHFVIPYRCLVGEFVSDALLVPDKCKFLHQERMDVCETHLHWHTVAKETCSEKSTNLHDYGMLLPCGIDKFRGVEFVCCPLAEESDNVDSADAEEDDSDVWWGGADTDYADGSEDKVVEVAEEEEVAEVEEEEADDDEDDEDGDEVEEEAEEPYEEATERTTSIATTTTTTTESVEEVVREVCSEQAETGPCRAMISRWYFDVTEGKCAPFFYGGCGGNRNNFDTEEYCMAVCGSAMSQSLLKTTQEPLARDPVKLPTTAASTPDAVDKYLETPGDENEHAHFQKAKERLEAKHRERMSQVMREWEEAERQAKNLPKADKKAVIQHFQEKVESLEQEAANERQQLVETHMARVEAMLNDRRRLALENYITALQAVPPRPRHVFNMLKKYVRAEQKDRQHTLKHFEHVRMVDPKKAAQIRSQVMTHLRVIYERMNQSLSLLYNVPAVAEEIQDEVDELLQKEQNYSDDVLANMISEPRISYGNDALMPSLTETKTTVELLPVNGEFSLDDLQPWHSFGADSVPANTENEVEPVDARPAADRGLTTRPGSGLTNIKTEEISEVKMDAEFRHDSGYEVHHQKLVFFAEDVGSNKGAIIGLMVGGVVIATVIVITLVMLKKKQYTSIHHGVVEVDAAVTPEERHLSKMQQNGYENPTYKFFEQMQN
Method in brief: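 A crude Aβ1-42 peptide film at 33 µM was mixed with compound at 330 µM, a 1:10 molar ratio, and aggregation was read by thioflavin-T fluorescence. Values are percent of the DMSO-only Aβ1-42 aggregation control, as the mean ± SD of two independent experiments.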

[2] = target: T1, Amyloid-beta precursor protein; experiment: Inhibition of HFIP-pretreated amyloid beta (1 to 42 residues) (unknown origin) aggregation after 24 hrs by ThT fluorescence assay
[3] = Permeability from apical to basolateral side in human Caco2 cells; assay type: ADME, cell-based; conditions: Caco-2, read-out: permeability
Method in brief: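 Apical-to-basolateral permeability was reported in cm/s. The efflux ratio was used to judge P-gp substrate status.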

[4] = Metabolic stability in human liver microsomes assessed as parent compound remaining after 1 hr; assay type: ADME, microsome; conditions: read-out: Stability
Method in brief: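 Compounds were incubated with human or mouse liver microsomes for 1 h at 37 °C. The read-out was the percentage of parent compound remaining.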

Liver = experiment: Drug metabolism in human liver microsomes assessed as oxidation of indole-3 position; assay type: ADME, microsome
[5] = Half life in human liver microsomes; assay type: ADME, microsome

Row | inhibition [1] | IC50 [2] | Structure (SMILES) | further results
1 | 81 to 93% | 42 µM | Cn1cc(C2CCNCC2)c2ccc(Nc3ccc(F)c(F)c3)cc21 | 
2 | 48% |  | c1cc2ccc(NC3CCNCC3)nc2[nH]1 | 
3 | > 90% |  | c1cc2c(C3CCNCC3)c[nH]c2cc1Nc1ccc2c(C3CCNCC3)c[nH]c2c1 | Papp A→B [3]: 0.01 ×10⁻⁶ cm/s; remaining at 1 h [4]: 89%
4 | > 90% |  | CN1CCC(c2c[nH]c3ccc(Nc4ccc5c(C6CCNCC6)c[nH]c5n4)cc23)CC1 | Papp A→B [3]: 0.02 ×10⁻⁶ cm/s; remaining at 1 h [4]: 95%
5 | > 90% | 15.3 µM | CN1CCC(c2c[nH]c3cc(Nc4ccc5[nH]cc(C6CCN(C)CC6)c5c4)ccc23)CC1 | 
6 | 81 to 93% | 24 µM | FC(F)(F)c1ccc(Nc2ccc3c(C4CCNCC4)c[nH]c3c2)cn1 | 
7 | 60% |  | Fc1cc(F)cc(Nc2ccc3cc[nH]c3n2)c1 | 
8 | > 90% |  | CN1CCC(c2c[nH]c3cc(Nc4ccc5c(C6CCN(C)CC6)c[nH]c5c4)ccc23)CC1 | 
9 | 98% | 23.8 µM | c1cc2ncc(Nc3ccc4cc[nH]c4n3)cc2[nH]1 | Drug metabolism (Liver): Metabolite_Detected; half-life [5]: 11 min
10 | 71% |  | c1ccc(Nc2ccc3cc[nH]c3n2)nc1 | 
11 | > 90% | 26.6 µM | c1cc2c(C3CCNCC3)c[nH]c2cc1Nc1ccc2[nH]cc(C3CCNCC3)c2c1 | 
12 | 75% |  | c1cc2ccc(Nc3ccc4cc[nH]c4n3)cc2[nH]1 | 
13 | 52% |  | Fc1ccc(Nc2ccc3cc[nH]c3n2)cc1 | 
14 | 81 to 93% | 48 µM | CN1CCC(c2c[nH]c3cc(Nc4ccc(F)c(F)c4)ccc23)CC1 | 
15 | 94% |  | c1cc2cc(Nc3ccc4cc[nH]c4c3)ccc2[nH]1 | 
16 | 75% |  | c1cc2ccc(Nc3ccc4cc[nH]c4n3)nc2[nH]1 | 
17 | > 90% | 25.6 µM | c1cc2c(C3CCNCC3)c[nH]c2cc1Nc1ccc2c(C3CCNCC3)c[nH]c2n1 | 
18 | > 90% | 17.8 µM | N#Cc1c[nH]c2nc(Nc3ccc4c(C5CCNCC5)c[nH]c4c3)ccc12 | 
19 | 96% |  | c1cc2ccc(Nc3ccc4cc[nH]c4c3)cc2[nH]1 | 
20 | 52% |  | Fc1cc(F)cc(Nc2cnc3cc[nH]c3c2)c1 | 
21 | 81 to 93% | 24 µM | Fc1ccc(Nc2ccc3c(C4CCNCC4)c[nH]c3c2)cc1F | 
22 | 81 to 93% | 30 µM | Fc1ccc(Nc2ccc3c(C4CCNCC4)c[nH]c3n2)cc1F | 
23 | 86% |  | c1cc2cc(Nc3ccc4cc[nH]c4n3)cnc2[nH]1 | 
24 | 81 to 93% | 25 µM | COc1ccc(Nc2ccc3c(C4CCN(C)CC4)c[nH]c3c2)cc1OC | 
25 | 97% |  | c1cc2cc(Nc3ccc4cc[nH]c4n3)ccc2[nH]1 | 
